Measurements from ChEMBL document CHEMBL1137810, “Dammarane-type Saponins from Panax japonicus and their neurite outgrowth activity in SK-N-SH cells” (J Nat Prod, 2002).

Legend:
[1] = tested on: SK-N-SH; experiment: Induction of neurite outgrowth in human SK-N-SH cells at 100 uM after 5 days relative to control; assay type: functional
Method in brief: (§1)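 SK-N-SH cells were plated at 4.7 × 10^4 cell/mL in gridded 60 mm dishes. Compound was added once at the start of culture, with 0.1% DMSO vehicle as control. After 5 days, 100-300 cells in four 650 × 430 µm areas were scored for the percentage bearing neurites longer than 50 µm, expressed as % of control. Values are mean ± sem of eight sights; Student's t-test, P < 0.05.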

[2] = tested on: SK-N-SH; experiment: Effect on neurite outgrowth activity in human SK-N-SH cells assessed as increase in number of vericosites at 100 uM after 5 days; assay type: functional
Method in brief: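 Human SK-N-SH cells plated at 4.7 × 10^4 cell/mL in gridded 60 mm dishes. Compound added once at culture start at 100 µM; vehicle 0.1% DMSO. Cells examined after 5 days in four areas (650 × 430 µm). Varicosity number counted per cell, 40 cells per value, mean ± sem. Compared with control by Student's t-test, P < 0.05.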

[3] = tested on: SK-N-SH; experiment: Induction of neurite outgrowth in human SK-N-SH cells at 10 uM after 5 days relative to control; assay type: functional; method in brief: as §1
[4] = tested on: SK-N-SH; experiment: Cytotoxicity against human SK-N-SH cells at 100 uM; assay type: cell-based

| SMILES | Activity [1] [%] | also measured |
| --- | --- | --- |
| CC(C)(O)[C@@H]1CC[C@@](C)([C@H]2CC[C@]3(C)[C@@H]2[C@H](O)C[C@@H]2[C@@]4(C)CC[C@H](O)C(C)(C)[C@@H]4[C@@H](O[C@@H]4O[C@H](CO[C@H]5O[C@H](CO)[C@@H](O)[C@H](O)[C@H]5O)[C@@H](O)[C@H](O)[C@H]4O[C@@H]4OC[C@@H](O)[C@H](O)[C@H]4O)C[C@]23C)O1 | 104.1 | – |
| CC(C)=CCC[C@](C)(O[C@@H]1O[C@H](CO)[C@@H](O)[C@H](O)[C@H]1O)[C@H]1CC[C@]2(C)[C@@H]1[C@H](O)C[C@@H]1[C@@]3(C)CC[C@H](O)C(C)(C)[C@@H]3[C@@H](O[C@@H]3O[C@H](CO)[C@@H](O)[C@H](O)[C@H]3O[C@@H]3OC[C@@H](O)[C@H](O)[C@H]3O)C[C@]12C [NOTOGINSENOSIDE R1] | 84.6 | – |
| CC(C)=CCC[C@](C)(O[C@@H]1O[C@H](CO)[C@@H](O)[C@H](O)[C@H]1O)[C@H]1CC[C@]2(C)[C@@H]1[C@H](O)C[C@@H]1[C@@]3(C)CC[C@H](O)C(C)(C)[C@@H]3[C@@H](O[C@@H]3O[C@H](CO)[C@@H](O)[C@H](O)[C@H]3O[C@@H]3O[C@@H](C)[C@H](O)[C@@H](O)[C@H]3O)C[C@]12C [GINSENOSIDE RE] | 83.5 | – |
| CC(C)=CCC[C@](C)(O[C@@H]1O[C@H](CO[C@@H]2O[C@H](CO)[C@@H](O)[C@H](O)[C@H]2O)[C@@H](O)[C@H](O)[C@H]1O)[C@H]1CC[C@]2(C)[C@@H]1[C@H](O)C[C@@H]1[C@@]3(C)CC[C@H](O[C@@H]4O[C@H](CO)[C@@H](O)[C@H](O)[C@H]4O[C@@H]4O[C@H](CO)[C@@H](O)[C@H](O)[C@H]4O[C@@H]4OC[C@@H](O)[C@H](O)[C@H]4O)C(C)(C)[C@@H]3CC[C@]12C [NOTOGINSENOSIDE FA] | 147 | Activity [2]: 0.53 |
| CC(=O)OC[C@H]1O[C@@H](O[C@H]2C[C@]3(C)[C@H](C[C@@H](O)[C@@H]4[C@@H]([C@]5(C)CC[C@@H](C(C)(C)O)O5)CC[C@]43C)[C@@]3(C)CC[C@H](O)C(C)(C)[C@H]23)[C@H](O[C@@H]2O[C@H](C)[C@@H](O)[C@H](O)[C@@H]2O)[C@@H](O)[C@@H]1O [VINA-GINSENOSIDE R1] | 82.2 | – |
| CC(=O)OC[C@H]1O[C@@H](O[C@H]2C[C@]3(C)[C@H](C[C@@H](O)[C@@H]4[C@@H]([C@]5(C)CC[C@@H](C(C)(C)O)O5)CC[C@]43C)[C@@]3(C)CC[C@H](O)C(C)(C)[C@H]23)[C@H](O[C@@H]2OC[C@@H](O)[C@H](O)[C@H]2O)[C@@H](O)[C@@H]1O [GINSENOSIDE R2] | 97 | – |
| C[C@@H]1O[C@@H](O[C@H]2[C@H](O[C@H]3C[C@]4(C)[C@H](C[C@@H](O)[C@@H]5[C@@H]([C@]6(C)CC[C@@H](C(C)(C)O)O6)CC[C@]54C)[C@@]4(C)CC[C@H](O)C(C)(C)[C@H]34)O[C@H](CO)[C@@H](O)[C@@H]2O)[C@H](O)[C@H](O)[C@H]1O | – | Activity [3]: 103%; Activity [4]: Toxic |
| CC(C)=CCC[C@](C)(O[C@@H]1O[C@H](CO[C@@H]2OC[C@@H](O)[C@H](O)[C@H]2O)[C@@H](O)[C@H](O)[C@H]1O)[C@H]1CC[C@]2(C)[C@@H]1[C@H](O)C[C@@H]1[C@@]3(C)CC[C@H](O[C@@H]4O[C@H](CO)[C@@H](O)[C@H](O)[C@H]4O[C@@H]4O[C@H](CO)[C@@H](O)[C@H](O)[C@H]4O)C(C)(C)[C@@H]3CC[C@]12C [GINSENOSIDE RB3] | 228 | Activity [2]: 0.8 |
| CC(C)=CCC[C@](C)(O[C@@H]1O[C@H](CO)[C@@H](O)[C@H](O)[C@H]1O)[C@H]1CC[C@]2(C)[C@@H]1[C@H](O)C[C@@H]1[C@@]3(C)CC[C@H](O)C(C)(C)[C@@H]3[C@@H](O[C@@H]3O[C@H](CO)[C@@H](O)[C@H](O)[C@H]3O[C@@H]3O[C@H](CO)[C@@H](O)[C@H](O)[C@H]3O)C[C@]12C | 96.6 | – |
| CC(C)(O)[C@@H]1CC[C@@](C)([C@H]2CC[C@]3(C)[C@@H]2[C@H](O)C[C@@H]2[C@@]4(C)CC[C@H](O)C(C)(C)[C@@H]4[C@@H](O[C@@H]4O[C@H](CO)[C@@H](O)[C@H](O)[C@H]4O[C@@H]4OC[C@@H](O)[C@H](O)[C@H]4O)C[C@]23C)O1 [MAJONOSIDE R2] | 109.6 | – |
| CC(C)=CCC[C@](C)(O[C@@H]1O[C@H](CO)[C@@H](O)[C@H](O)[C@H]1O)[C@H]1CC[C@]2(C)[C@@H]1[C@H](O)C[C@@H]1[C@@]3(C)CC[C@H](O)C(C)(C)[C@@H]3[C@@H](O[C@@H]3O[C@H](CO)[C@@H](O)[C@H](O)[C@H]3O)C[C@]12C [GINSENOSIDE RG1] | 107.3 | – |
| CC(C)=CCC[C@](C)(O[C@@H]1O[C@H](CO[C@@H]2O[C@H](CO)[C@@H](O)[C@H](O)[C@H]2O)[C@@H](O)[C@H](O)[C@H]1O)[C@H]1CC[C@]2(C)[C@@H]1[C@H](O)C[C@@H]1[C@@]3(C)CC[C@H](O[C@@H]4O[C@H](CO)[C@@H](O)[C@H](O)[C@H]4O[C@@H]4O[C@H](CO)[C@@H](O)[C@H](O)[C@H]4O)C(C)(C)[C@@H]3CC[C@]12C [GINSENOSIDE RB1] | 178 | Activity [2]: 0.93 |
| CC(C)(O)[C@@H]1CC[C@@](C)([C@H]2CC[C@]3(C)[C@@H]2[C@H](O)C[C@@H]2[C@@]4(C)CC[C@H](O)C(C)(C)[C@@H]4[C@@H](O[C@@H]4O[C@H](CO)[C@@H](O)[C@H](O)[C@H]4O)C[C@]23C)O1 | 91.4 | – |
